# Screening results (PubChem BioAssay)
# In the library only some 2.9% were active in any assay of this set; here they are far more common.
# iPSC survival up: enhancers of single-cell hiPSC survival, primary screen, ATPlite luminescence; 100% = ROCK inhibitor wells, 0% = DMSO; survival enhancement, % at 20 µM; 0.044% of 360,000 active; AID 602274, 2012; in the data active = survival enhancement above about 18%;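 note: cells exposed to compounds for 16 hours before the ATP read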
# NR1D1 modulator: modulators of Rev-erb alpha DNA binding, primary screen, biochemical, FITC-DNA, fluorescence polarization, uHTS | 0.79% of 370,000 active | Rev-erbα–FITC-DNA binding, 90 min | activity, % at 10 µM | Nuclear receptor subfamily 1 group D member 1 (Homo sapiens), P20393 | AID 1259318, 2017;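 active = activity above about 14%, limit read from the data; passing the limit was not always enough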;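 note: 0% = DMSO wells with 35 nM protein and 100% = DMSO wells with 750 nM protein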
# Target sequence (P20393 whole entry, looked up): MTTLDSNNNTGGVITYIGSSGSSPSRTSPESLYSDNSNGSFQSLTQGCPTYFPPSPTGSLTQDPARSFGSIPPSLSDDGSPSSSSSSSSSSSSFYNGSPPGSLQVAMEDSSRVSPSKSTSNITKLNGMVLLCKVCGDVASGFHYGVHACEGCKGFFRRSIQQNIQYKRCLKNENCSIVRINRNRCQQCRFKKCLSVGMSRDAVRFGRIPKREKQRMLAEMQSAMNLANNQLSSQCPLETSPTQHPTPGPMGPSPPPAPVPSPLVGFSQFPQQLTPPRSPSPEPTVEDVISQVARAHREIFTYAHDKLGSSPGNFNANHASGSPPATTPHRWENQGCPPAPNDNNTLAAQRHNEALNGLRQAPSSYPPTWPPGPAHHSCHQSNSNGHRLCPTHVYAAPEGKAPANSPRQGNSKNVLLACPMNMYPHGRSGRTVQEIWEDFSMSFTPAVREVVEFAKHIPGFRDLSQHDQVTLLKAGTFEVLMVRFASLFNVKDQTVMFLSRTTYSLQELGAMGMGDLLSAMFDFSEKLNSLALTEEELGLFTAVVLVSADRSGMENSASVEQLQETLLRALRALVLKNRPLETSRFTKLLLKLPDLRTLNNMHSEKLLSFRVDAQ
# T cruzi inh: inhibitors of intracellular T. cruzi growth, primary screen, luminescence, NIH3T3 host cells; T. cruzi beta-gal in NIH3T3, 90 h; inhibition, % (no concentration beside the values); 1.4% of 300,000 active; AID 1885, 2009;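 active = mean inhibition across valid replicates above about 55%, limit read from the data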;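 note: signal also drops with host cell toxicity which is not excluded here; 0% = plate median of DMSO wells and 100% = zero luminescence signal; higher percent means less beta-gal luminescence so fewer parasites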
#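 System: NIH/3T3 fibroblasts plus reporter T. cruzi. Medium: DMEM plus 2% FBS. Probe or stimulus: 5000 reporter trypomastigotes per well. Compound: single 50 nL compound addition per well in DMSO. Incubation: co-culture of at least 90 h after 3 h attachment. Detection: GalScreen β-gal luminescence, detergent lysis, 60 min. Evaluation: parasite load inhibition, %.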
# TAG inh: inhibitors of triacylglycerol accumulation, primary screen, cell-based, uHTS, fluorescence, H9c2; H9c2 cells, Nile Red lipid (TAG) fluorescence; cells loaded with 200 µM oleic acid; inhibition, % at 12.5 µM; 0.66% of 230,000 active; AID 651582, 2012;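 active = pattern-corrected inhibition of lipid staining of at least 50% with the nuclear-stain viability signal not falling by more than 50%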;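 note: 0% = DMSO wells and 100% = triacsin C control wells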
# beta cell repl: inducers of MIN6 beta-cell proliferation, primary screen, ATP luminescence, uHTS; MIN6 cells proliferation, ATPlite luminescence, 48 h; cells starved in 0.2% serum; 100% = growth in 10% serum; proliferation, % at 10 µM; 0.29% of 330,000 active;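 active = compounds whose signal lies at least 3.5 SD above the mean of all wells on their plate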;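 note: 0% = DMSO-treated cells in low-serum medium and 100% = 10% serum control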
# PG9 binder: binders of HIV-1 gp120 antibody PG9, primary screen, biochemical, TR-FRET; TR-FRET gp120-PG9 antibody binding; inhibition, % at 6.7 µM; 0.43% of 360,000 active; AID 624416, 2012; in the data active = inhibition above about 8.5%
# Numbers without * were called inactive; / = no result shown.
SMILES,iPSC survival up,NR1D1 modulator,T cruzi inh,TAG inh,beta cell repl,PG9 binder
C[C@@H]1CN([C@H](C)CO)S(=O)(=O)c2ccc(Br)cc2O[C@@H]1CN(C)Cc1ccc(-c2ccccc2)cc1,6,5,/,-8,/,0
O=C1C(=O)N(CNc2ccccn2)c2ccccc21,0,/,25,59*,-3,-2
CC(=O)NC(c1cc(Cl)c2cccnc2c1O)C1CC1 (centres undefined),-1,0,/,50*,-7,0
Cc1nn(Cc2ccc(Cl)cc2Cl)c(C)c1NC(=O)c1ccc(COc2cc(Cl)ccc2Cl)o1,-2,-1,59*,18,-4,-1
CCOc1ccc(-n2nc3c(=S)[nH]nc(C)c3c2C)cc1,-1,4,17,/,0,42*
CCc1ccc(OCCCCN(C)Cc2ccccc2)cc1,0,-1,55*,/,-4,0
OC(COc1ccc(CNCCc2ccc(C(F)(F)F)cc2)cc1)CN1CCCCC1 (centres undefined),-5,-3,59*,37,-6,-4
CCN(CC)CCCNc1ccc(-c2nnc(-c3ccc(OCC(C)C)cc3)o2)cn1,0,-3,55*,/,-6,3
Cc1sc2ncnc(N3CCC(C(=O)Nc4ccc(S(N)(=O)=O)cc4)CC3)c2c1C,0,-9,/,6,-3,-3
O=C(Nc1nc2c(F)cc(F)cc2s1)C1CC1,1,1,58*,12,3,-3
O=c1ccc(-c2ccc(S(=O)(=O)Nc3cccc(Br)c3)o2)n[nH]1,0,3,3,/,-2,0
COc1cccc(Cn2c(-c3nonc3N)nc3ccccc32)c1,-2,0,-2,38,-1,-2
CC(C)c1ccc(S(=O)(=O)c2nnn3c2nc(NCC2CCCO2)c2ccccc23)cc1 (centres undefined),0,/,-13,/,-4,/
NC(=O)[C@H]1CC2(CC(c3cccc(NC(=O)CC(c4ccccc4)c4ccccc4)c3)=NO2)CN1C(=O)CC(c1ccccc1)c1ccccc1 (some centres undefined),5,-3,48,18,-8,0
COc1cccc(NC(=O)c2ccc(NC(=O)C(C)C)cc2)c1,0,5,21,-21,-3,0
OC(COc1ccc2cc(Br)ccc2c1)Cn1ccnc1 (centres undefined),1,-4,58*,/,-1,2
CCC(=O)Nc1nnc(S(=O)(=O)N2c3ccccc3CC2C)s1 (centres undefined),4,-6,15,4,1,-1
CCOC(=O)c1c(C)[nH]c(C)c1C(=O)COC(=O)c1ccc([N+](=O)[O-])s1,0,2,/,24,-7,-2
CCC1CN(C(=O)Nc2cccc(C)c2)c2cc(C)ccc2O1 (centres undefined),1,-4,4,-6,-4,-1
COC(=O)[C@]1(Cc2ccccc2)N[C@H](CN(C)C(=O)Nc2ccccc2)[C@@H]2C(=O)N(C)C(=O)[C@@H]21,28*,-1,/,-6,1,-1
CCc1ccccc1NC(=O)N1CCCC(CCC(=O)N(C)CCc2ccccn2)C1 (centres undefined),0,3,1,/,-4,0
c1ccc(-c2cc(-c3nc4ccccc4[nH]3)c3ccccc3n2)cc1,0,-1,55*,/,-3,-1
COc1ccccc1NC(=O)CN(c1ccccc1C)S(C)(=O)=O,-1,-2,0,2,-2,-1
CSCCC(=O)N(C)CC1CCCN(CCc2cccc(C(F)(F)F)c2)C1 (centres undefined),0,6,55*,1,0,-3
c1coc(CNc2c3c(nc4ccccc24)CCC3)c1,1,-1,69*,-1,-6,-2
COc1ccc(NC(=S)N(Cc2ccc(C)cc2)Cc2ccccn2)cc1,0,3,77*,3,-1,0
CC(=O)c1cc2c(cc1NC(=O)CSc1nc3ccccc3[nH]1)OCO2,/,/,3,/,-1,/
